From publication PMC10238757 (Pharmacology Research & Perspectives, 2023)

How the values were obtained:
[1] = test system: healthy participants; settings: SAD 800 mg, N=6
[2] = test system: HIV-1; settings: cited from earlier work
[3] = Relative bioavailability and food effect; type: in vivo, human; settings: 100 mg; for Tmax: human, plasma, oral, Median t max
Method in brief: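 Open-label, single-dose, 3-period cross-over; 17 healthy participants; washout ≥24 days. Each received 100 mg oral as PiB fed, tablet fed or tablet fasted. Overnight fast ≥9.5 h before and ≥4 h after dosing; fed arms got a moderate-fat meal 25 min pre-dose. Non-compartmental PK. Log_e PK parameters fitted by mixed-effect models (fed/fasted, tablet/PiB fixed; participant random). Back-transformed 90% CIs for AUC_0‐24, AUC_0‐∞, Cmax.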

[4] = test system: rats; assay: Dose ranging and good laboratory practice toxicology studies in rats; type: in vivo
[5] = test system: dogs; assay: Dose ranging and good laboratory practice toxicology studies in dogs; type: in vivo
[6] = Multiple ascending dose; type: in vivo, human; settings: for half-life / AUC(0-t) / Cmax / concentration at 24 h / Tmax / concentration at 168 h: human, plasma, oral; for Cmax: C max; for Cmax / concentration at 24 h / concentration at 168 h: ng/mL GM (%CVb); for concentration at 24 h / concentration at 168 h: C trough; for Tmax: t max, h median (range)
Method in brief: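 Healthy participants, double-blind and placebo-controlled, cohorts of 10 randomized 7:3. Oral doses after a moderate-fat meal: 25–100 mg QD for 14 days (18 days at top dose), or 500 mg QW ×3. Trough taken pre-dose at end of interval (24 h QD, 168 h QW). Plasma followed to 360 h; LLOQ 10 ng/mL. Non-compartmental PK; accumulation ratios Day 14, 15 or 18 vs Day 1; geometric means with CVb.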

[7] = test system: healthy participants; assay: Safety pooled across study parts; type: in vivo, human
Method in brief: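 AEs in healthy participants given oral test compound or placebo, recorded with grade and relation to treatment. Laboratory analyses, clinical parameters and suicidality were also monitored. Observation ran 360 h after dosing. Summaries were descriptive, with no formal statistics; parts 1–2 blinded and placebo-controlled, part 3 open-label.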

## C=C(C)[C@@H]1CC[C@]2(NCCN3CCS(=O)(=O)CC3)CC[C@]3(C)[C@H](CC[C@@H]4[C@@]5(C)CC=C(C6=CC[C@@](COc7ncccc7C#N)(C(=O)O)CC6)C(C)(C)[C@@H]5CC[C@]43C)[C@@H]12 [GSK'937]
[1]
  Drug-related AEs, n occurrences (% of cohort): 2 (33)
  Headache, n occurrences (% of cohort): 0
  MDSD, n occurrences (% of cohort): 1 (17)
[2]
  potency in vitro: low nanomolar
[3]; fed
  increase in C max, tablet versus PiB: approximately 37%
  increase in bioavailability by AUC0-24, tablet versus PiB: 38%
  increase in bioavailability by AUC0-∞, tablet versus PiB: 35%
[3]; 100 mg PiB fed
  Tmax: 9 h
[3]; 100 mg tablet fasted
  Tmax: 6 h
[3]; both tablet and PiB formulations under fed conditions
  Tmax: 8 to 9 h
[3]; tablet
  exposure in fed versus fasted states: > 2 fold
[4]
  no observed adverse effect level: 10 mg/kg/day
[5]
  lowest observed adverse effect level: 3 mg/kg
[6]; 25 mg QD, Day 14/Day 1
  Accumulation ratio of C trough GM (%CVb): 6.58 (31.4)
[6]; 50 mg QD, Day 14/Day 1
  Accumulation ratio of C trough GM (%CVb): 5.25 (35.7)
[6]; 100 mg QD, Day 18/Day 1
  Accumulation ratio of C trough GM (%CVb): 9.39 (72.5)
[6]; 500 mg QW (weekly)
  accumulation in exposure following repeat dosing: ~ 1.7 fold
[6]; 500 mg QW, Day 15/Day 1
  Accumulation ratio of AUC0-t GM (%CVb): 1.76 (27.0)
  Accumulation ratio of C max GM (%CVb): 1.68 (26.9)
  Accumulation ratio of C trough GM (%CVb): 1.82 (33.8)
[6]; all part 2 participants
  time after final dose at which still detectable: 360 h
[6]
  half-life: 72.2 to 85.8 h
[6]; 25 mg
  AUC(0-t): 1890 ng·h/mL
  half-life: 85.8 h
[6]; 25 mg, 25 mg QD, Day 1
  Cmax: 132 ng/mL
  Tmax: 9 h
[6]; 25 mg, 25 mg QD, Day 14
  Cmax: 766 ng/mL
  Tmax: 6.95 h
[6]; 25 mg, 25 mg QD, Day 1, 24 h
  concentration at 24 h: 89.3 ng/mL
[6]; 25 mg, 25 mg QD, Day 14, 24 h
  concentration at 24 h: 588 ng/mL
[6]; 50 mg
  AUC(0-t): 3560 ng·h/mL
  half-life: 72.2 h
[6]; 50 mg, 50 mg QD, Day 1
  Cmax: 232 ng/mL
  Tmax: 8 h
[6]; 50 mg, 50 mg QD, Day 14
  Cmax: 1150 ng/mL
  Tmax: 7.03 h
[6]; 50 mg, 50 mg QD, Day 1, 24 h
  concentration at 24 h: 189 ng/mL
[6]; 50 mg, 50 mg QD, Day 14, 24 h
  concentration at 24 h: 990 ng/mL
[6]; 100 mg
  AUC(0-t): 5890 ng·h/mL
  half-life: 78.5 h
[6]; 100 mg, 100 mg QD, Day 1
  Cmax: 375 ng/mL
  Tmax: 9 h
[6]; 100 mg, 100 mg QD, Day 14
  Cmax: 2680 ng/mL
  Tmax: 7.49 h
[6]; 100 mg, 100 mg QD, Day 18
  Cmax: 2750 ng/mL
  Tmax: 9.01 h
[6]; 100 mg, 100 mg QD, Day 1, 24 h
  concentration at 24 h: 272 ng/mL
[6]; 100 mg, 100 mg QD, Day 14, 24 h
  concentration at 24 h: 2420 ng/mL
[6]; 100 mg, 100 mg QD, Day 18, 24 h
  concentration at 24 h: 2460 ng/mL
[6]; 500 mg
  half-life: 74.5 h
[6]; 500 mg, 500 mg QW, Day 1
  Cmax: 1110 ng/mL
  Tmax: 9.88 h
[6]; 500 mg, 500 mg QW, Day 8
  Cmax: 2320 ng/mL
  Tmax: 10 h
[6]; 500 mg, 500 mg QW, Day 15
  Cmax: 1860 ng/mL
  Tmax: 10 h
[6]; 500 mg, 500 mg QW, Day 1, 168 h
  concentration at 168 h: 251 ng/mL
[6]; 500 mg, 500 mg QW, Day 8, 168 h
  concentration at 168 h: 498 ng/mL
[6]; 500 mg, 500 mg QW, Day 15, 168 h
  concentration at 168 h: 455 ng/mL
[7]; all study parts
  severity of all AEs in participants receiving GSK'937: grade 1 or 2
[7]; parts 1 and 2, 1/17
  dry skin among AEs attributable to GSK'937: 6%
[7]; parts 1 and 2, 2/17
  headache among AEs attributable to GSK'937: 12%
[7]; parts 1 and 2, 13/64
  Gastrointestinal disorders among GSK'937 recipients: 20%
[7]; parts 1 and 2, 14/17
  GI disorders among AEs attributable to GSK'937: 82%
